The results in this text go back to article PMC6092622 (The EMBO Journal, 2018).

Where two headings read alike, the source gives them in different places.

The subject of one test is IKK and SOD1/IKK mice. It counts as in vivo, mouse. Summed up: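 Transgene expression was active in the sustained cohort (DOX withdrawn at P20–25). Mice of all four genotypes got a Porcupine inhibitor by daily oral gavage at 10 mg/kg for 12 days, from P25 (sacrificed at P38) or from P90 (to P102). It was suspended in PBS + 5% Tween-80 + 5% PEG-400; vehicle controls were included. Spinal cord sections were immunostained; Ki-67 and CD45 required citrate antigen retrieval. Cell densities are per area unit.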

In test [1] the target is T1, human CB2 (Homo sapiens, UniProt P34972). Description: cAMP assay in CHO cells stably expressing human CB2. It counts as cell-based. Particulars: in words. Summed up: (§1)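 cAMP assays were run in CHO cells stably expressing human CB2 or mouse CB2. Efficacy is expressed as % of the response to 1 μM CP55940.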
T1 sequence (P34972 whole entry, the tested form may be a part): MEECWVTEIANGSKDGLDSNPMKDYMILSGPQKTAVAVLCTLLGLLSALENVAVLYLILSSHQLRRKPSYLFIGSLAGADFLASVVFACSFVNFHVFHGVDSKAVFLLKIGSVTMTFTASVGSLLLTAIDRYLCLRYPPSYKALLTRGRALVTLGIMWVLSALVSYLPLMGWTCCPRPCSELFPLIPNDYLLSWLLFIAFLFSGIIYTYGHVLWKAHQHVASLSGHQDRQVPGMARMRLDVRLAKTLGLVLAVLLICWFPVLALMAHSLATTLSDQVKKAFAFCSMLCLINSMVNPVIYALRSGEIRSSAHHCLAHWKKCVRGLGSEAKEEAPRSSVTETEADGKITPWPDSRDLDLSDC
The subject of a further test is SOD1 (G93A) mice. As to the kind of experiment: CB2 ligands given i.p. to SOD1. It counts as in vivo, mouse. Particulars: for fraction of LC3A bright MN: P25 to P35, vehicle 23.4 ± 7.7; for misfolded SOD1: high-burden MN fraction: P25 to P35, vehicle 25.4 ± 5.5%; for %IBA1+ area (microglial expansion): P25 to P35, SOD1-veh 9.7 ± 0.4%. Summed up: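 Male SOD1(G93A) mice got daily i.p. CB2 agonists (10 mg/kg) or inverse agonist (30 mg/kg) as a microsuspension in 1% Tween-80/0.9% NaCl with 0.2% parabens, or vehicle. Spinal cords were perfusion-fixed and cut into 40 μm free-floating sections. CD4 was stained after citrate-heat antigen retrieval. IBA1 was scored as the thresholded area fraction of ventral-horn ROIs. High-burden MN cutoff: 75th percentile of vehicle-treated SOD1. Used 8–10 sections/mouse, ≥4 mice/group.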

Test [2] concerns the target T1, human CB2. Format: binding. The settings on record: CB2 versus CB1, as stated in text. In outline:
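Competition binding used [3H]-CP55940 radioligand on membranes from cells expressing human CB2 or human CB1, so that selectivity could be compared. Each compound was tested at 10 concentrations in triplicate. Ki values were calculated from a single experiment.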

A further test addresses mouse CB2 (Mus musculus, UniProt P47936). Description: cAMP assay in CHO cells stably expressing mouse CB2. Format: cell-based. The settings on record: in words. Summed up:
as §1
A general note: Cyclic AMP is a second messenger, typically raised through Gs and lowered through Gi signalling.

The next test deals with WT mice. As to the kind of experiment: CB2 agonists given to WT mice, IBA1 immunostaining. It counts as in vivo, mouse. The settings on record: IBA1 staining.
Where [3] appears, read: 30 mg/kg once daily i.p., P25 to P35.
[4] abbreviates: 10 mg/kg once daily i.p., P25 to P35.

Chain of mouse CB2 (P47936 whole entry): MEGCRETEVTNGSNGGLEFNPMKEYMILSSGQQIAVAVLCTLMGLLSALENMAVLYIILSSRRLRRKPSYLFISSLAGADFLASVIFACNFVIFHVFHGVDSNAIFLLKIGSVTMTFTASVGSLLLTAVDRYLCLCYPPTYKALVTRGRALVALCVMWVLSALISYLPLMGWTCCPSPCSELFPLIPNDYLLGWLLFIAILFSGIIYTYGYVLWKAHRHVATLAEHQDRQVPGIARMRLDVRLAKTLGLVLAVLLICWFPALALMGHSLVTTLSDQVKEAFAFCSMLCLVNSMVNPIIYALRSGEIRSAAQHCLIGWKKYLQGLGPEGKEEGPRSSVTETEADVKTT

In the case of `Cc1cc(-c2ccc(CC(=O)Nc3ccc(-c4cccnc4)cc3)cc2)ccn1` [Compound C59], in the test on IKK and SOD1/IKK mice (10 mg/kg daily oral gavage for 12 days from P25, sacrifice at P38), the WNT5a immunoreactivity was < 10 % of vehicle‐treated (Veh) SOD1/IKK. Further, the “decrease in misfolded SOD1 and LC3A levels in SOD1/IKK versus SOD1 littermates” value with IKK and SOD1/IKK mice (10 mg/kg daily oral, P25-P38) is “completely reverted”. The “number of CD45+ cells” value with IKK and SOD1/IKK mice (IKK and SOD1/IKK mice, late phase P90 to P102) is recorded as “significantly decreased”; in the test on IKK and SOD1/IKK mice (early administration, 10 mg/kg daily oral, P25-P38), “strongly decreased”. The “number of CD11b+KI-67+ cells” value with IKK and SOD1/IKK mice (IKK mice, 10 mg/kg daily oral, P25-P38, IKK-Veh 11.0 ± 3.0) is on record as 5.4 ± 0.2 cells per 10^4 μm^2; with IKK and SOD1/IKK mice (SOD1/IKK mice, 10 mg/kg daily oral, P25-P38, SOD1/IKK-Veh 18.0 ± 2.0), 5.0 ± 1.3 cells per 10^4 μm^2. Further, the “overall IBA1+ area” value with IKK and SOD1/IKK mice (IKK mice, 10 mg/kg daily oral, P25-P38, IKK-Veh 52.1 ± 6.5) worked out at 30.5 ± 4.6%; with IKK and SOD1/IKK mice (SOD1/IKK mice, 10 mg/kg daily oral, P25-P38, SOD1/IKK-Veh 53.6 ± 3.9), 39.2 ± 4.9%. Also, the “microglial density (number of IBA1+ cells)” value came out at 18.2 ± 1.7 cells/10^4 μm^2 in the test on IKK and SOD1/IKK mice (IKK mice, 10 mg/kg daily oral, P25-P38, vehicle 30.4 ± 1.8); 20.2 ± 4.0 cells/10^4 μm^2 in the test on IKK and SOD1/IKK mice (SOD1/IKK mice, 10 mg/kg daily oral, P25-P38, vehicle 36.2 ± 6.1). In addition, the “number of IBA1+ cells at P102” value stood at 7.8 ± 0.3 with IKK and SOD1/IKK mice (IKK mice, late phase P90 to P102, IKK-Veh 16.5 ± 0.7); 9.41 ± 0.35 in the test with IKK and SOD1/IKK mice (SOD1/IKK mice, late phase P90 to P102, SOD1/IKK-Veh 15.8 ± 0.2).
`CNC(=O)[C@@H](NC(=O)c1cc(OCC2(C)COC2)c(C2CC2)cn1)C(C)(C)C` [RO6851228, 5-Cyclopropyl-N-[(1S)-2,2-dimethyl-1-(methylcarbamoyl)propyl]-4-[(3-methyloxetan-3-yl)methoxy]pyridine-2-carboxamide]: the “functional activity in cAMP assay, human CB2” value at human CB2 [1] was “inverse agonist activity”. Besides, in the test on SOD1 (G93A) mice (setting [3]), the “infiltration of CD4+ lymphocytes in spinal cord” value (“infiltration of CD4+ lymphocytes” below) is given as “did not affect lymphocyte infiltration”; the microglial morphology result is “expansion of the size and of the complexity of microglial processes”. Moreover, in the test with SOD1 (G93A) mice (30 mg/kg once daily i.p.), the “fraction of LC3A bright MN” value came out at 11.4 ± 13.9% and the “misfolded SOD1: high-burden MN fraction” value is listed as 10.2 ± 5.1%.
`Cc1nonc1Cn1nnc2c(N3CC[C@H](O)C3)nc(C(C)(C)C)nc21` [RO6866945, (3S)-1-[5-tert-Butyl-3-[(4-methyl-1,2,5-oxadiazol-3-yl)methyl]triazolo[4,5-d]pyrimidin-7-yl]pyrrolidin-3-ol]: the “binding selectivity against CB1” value on human CB2 [2] is listed as 939 fold. Besides, the “functional activity in cAMP assay, human CB2” value at human CB2 [1] is recorded as “full agonists”. In addition, at mouse CB2, the “functional activity in cAMP assay, mouse CB2” value is recorded as “full agonists”. In addition, the “infiltration of CD4+ lymphocytes” value in the test on SOD1 (G93A) mice (setting [4]) is given as “did not affect lymphocyte infiltration”. In the test with SOD1 (G93A) mice (10 mg/kg once daily i.p.), the “%IBA1+ area (microglial expansion)” value is 4.9 ± 0.2%, the “fraction of LC3A bright MN” value turned out to be 70.8 ± 11.2% and the “misfolded SOD1: high-burden MN fraction” value came out at 42.3 ± 8.7%. Moreover, in the test with WT mice, the “effect on microglial size in WT animals” value is “did not affect microglial size”.
Turning to `Cc1nc([C@@](C)(CC2CC2)NC(=O)c2cc(OCC(F)(F)F)c(C3CC3)cn2)no1` [RO6871085, 5-Cyclopropyl-N-[(1R)-2-cyclopropyl-1-methyl-1-(5-methyl-1,2,4-oxadiazol-3-yl)ethyl]-4-(2,2,2-trifluoroethoxy)pyridine-2-carboxamide], the “binding selectivity against CB1” value on human CB2 [2] is reported as 44 fold. Besides, at human CB2 [1], the “functional activity in cAMP assay, human CB2” value is given as “full agonists”. The “functional activity in cAMP assay, mouse CB2” value on mouse CB2 is “full agonists”. Moreover, in the test on SOD1 (G93A) mice (setting [4]), the “infiltration of CD4+ lymphocytes” value is recorded as “increased the number of CD4^+ cells”. In addition, in the test with SOD1 (G93A) mice (10 mg/kg once daily i.p.), the “%IBA1+ area (microglial expansion)” value was 5.2 ± 0.3%, the “fraction of LC3A bright MN” value was found to be 45.4 ± 5.6% and the “misfolded SOD1: high-burden MN fraction” value is listed as 69.1 ± 9.5%.
Turning to `NC(=O)[C@@H]1CC(F)(F)CN1C(=O)c1ccc(N2CC(F)(F)C2)c(OCC2CC2)n1` [RO6895896, (2S)-1-[6-(Cyclopropylmethoxy)-5-(3,3-difluoroazetidin-1-yl)pyridine-2-carbonyl]-4,4-difluoro-pyrrolidine-2-carboxamide], the “functional activity in cAMP assay, human CB2” value on human CB2 [1] is recorded as “full agonists”. Moreover, the “functional activity in cAMP assay, mouse CB2” value at mouse CB2 is recorded as “full agonists”. Moreover, the “infiltration of CD4+ lymphocytes” value in the test with SOD1 (G93A) mice (setting [4]) is “did not affect lymphocyte infiltration”. In the test on SOD1 (G93A) mice (10 mg/kg once daily i.p.), the “%IBA1+ area (microglial expansion)” value came to 6.0 ± 0.2%, the “fraction of LC3A bright MN” value is reported as 73.4 ± 12.4% and the “misfolded SOD1: high-burden MN fraction” value was 72.4 ± 11.3%. The “effect on microglial size in WT animals” value with WT mice is “did not affect microglial size”.
